The values below come from PMC3063487 (Bioconjugate chemistry, 2011).

Data set [1] is described as follows: Protein binding assay. The class given is in vitro ADME. The conditions noted are these: bovine, dialyzed fetal bovine serum.
The test system of data set [2] is NFκB-bla Raw 264.7 cells. Nature of the data set: In vitro NFkB activation using NFκB-bla Raw 264.7 cells. The conditions noted are these: Mus musculus, RAW264.7, 16 h; for EC50: read-out: EC50 NFkB-RAW; for maximal fold induction: read-out: Imax NFkB-RAW (RR). Format: cell-based, murine. In short, it runs like this:
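NFκB-bla RAW 264.7 cells at 5×10^4 per well in OptiMEM with 0.5% dialyzed FBS, 0.1 mM non-essential amino acids, 1 mM pyruvate, 10 mM HEPES pH 7.3 and penicillin/streptomycin. Test compound came from 10 or 50 mM DMSO stocks, was serially diluted in DMSO, then in medium.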

Data set [3] has as its system murine primary BMDM. The data set is described as follows: In vitro cytokine induction in bone marrow derived macrophages. The class given is cell-based, mouse (C57BL/6). As to conditions: for EC50: Mus musculus, BMDM, 18 h, read-out: EC50 BMDM; for Imax BMDM (IL-6 ng/ml): maximum level of IL-6 induction, 18 hours. In short, it runs like this:
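Bone marrow-derived macrophages from C57BL/6 mice at 5×10^4 cells per well. Cells were given serially diluted test compound, from 50–100 mM DMSO stocks, for 18 h at 37°C, 5% CO2. Supernatant IL-6 was measured by ELISA, detection limit 15 pg/mL. Curves were fitted by nonlinear regression to give EC50 and maximal IL-6 induction. Representative of two independent experiments.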

The subject of data set [4] is human B cells. Nature of the data set: Human B cell proliferation. The class given is cell-based. The conditions noted are these: human PBMC, four days. A digest of the protocol:
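Human PBMC from blood-bank buffy coats, from three donors. Cells were labelled with 10 μM CFSE in saline for 10 min, washed, then exposed to 1 or 10 μM test compound for four days. Cells were surface-stained for CD19. Proliferation of the CD19-gated B cells was scored by flow cytometry as CFSE dilution. Representative of two independent experiments.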

Data set [5] is described as follows: Pharmacokinetic. Format: in vivo, mouse (C57BL/6). The conditions noted are these: for AUC: C57BL/6, mouse, iv, 500 nmol.
The nature of data set [6]: Solubility study in deionized water. As to conditions: for Water Solubility: saturated solution in deionized water, osmometer.
The test system of data set [7] is C57BL/6 mice. Nature of the data set: Pharmacodynamic. The class given is in vivo, mouse (C57BL/6). As to conditions: 200 nmol i.v., all time points analyzed. A digest of the protocol: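 Female C57BL/6 mice, 5 per group, received 200 nmol test compound intravenously. Sera were collected 2, 4, 6, 24 and 48 h after injection and held at −20°C. IL-6 and TNF-α were measured by Luminex bead assay, with detection limits of 5 and 10 pg/mL. Means ± SEM of five mice were compared with vehicle and unconjugated ligand by one-way ANOVA with Bonferroni post hoc test.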

The test system of data set [8] is dialyzed serum proteins. The data set is described as follows: Protein binding assay. As to conditions: rapid equilibrium dialysis, dialyzed fetal bovine serum, UV 282 nm. Format: in vitro ADME. (In equilibrium dialysis only unbound substance equilibrates across the membrane.)
Data set [9] has as its system human PBMC. The data set is described as follows: Cytokine induction by human PBMC. Format: cell-based. The conditions noted are these: 1 or 10 μM, 18 hours.

Structures are written as SMILES. Values joined by “and” are separate entries in the source; they are usually repeats but may differ in a detail not shown here. Equal entries are not always repeated. “Also recorded” adds a separate entry of the source.

Broadly, the fraction unbound is the share of the substance not bound to proteins or other matrix. Lower therefore signals little free substance. For orientation: EC50 means the concentration giving half of the maximal effect. The AUC is concentration integrated over time. A low value points to less exposure.

`COCCOc1nc(N)c2nc(O)n(Cc3ccccc3)c2n1` [Compound 1V136, 9-benzyl-8-hydroxy-2-(2-methoxyethoxy) adenine, reference compound]: in data set [1], the free fraction (fraction unbound) is 0.332. Further, in [2], the concentration for a half-maximal effect (EC50) was found to be 0.08 ± 0.01 µM and the maximal fold induction was 3.56 ± 0.38. In addition, in data set [3], the half-maximal effective concentration (EC50) worked out at 0.36 ± 0.09 µM and the “Imax BMDM (IL-6 ng/ml)” value was determined as 3.32 ± 0.54 ng/mL. In data set [4] (1 μM), the B cell proliferation entry was “induced strong B cell proliferation”. Also, the AUC in data set [5] (in vivo) was 1.62 µM·h. Moreover, the “Water solubility (in words)” value in data set [6] (deionized water) is listed as “highly insoluble in aqueous solution”.

Take `COCCOc1nc(N)c2[nH]c(=O)n(Cc3ccc(C(=O)O)cc3)c2n1` [Compound 1V209, 4-{[6-Amino-2-(2-methoxyethoxy)-8-oxo-7H-purin-9(8H)-yl]methyl}benzoic Acid]: in data set [6], the “Water Solubility” value worked out at 35 ±1 mOsm/kg.

For the compound `COCCOc1nc(N)c2nc(O)n(Cc3ccc(C(=O)NCCOCCOCCOCCOCCOCCOCCN=[N+]=[N-])cc3)c2n1` [Compound 1a, 4-((6-amino-8-hydroxy-2-(2-methoxyethoxy)-9H-purin-9-yl)methyl)-N-(20-azido-3,6,9,12,15,18-hexaoxaicosyl)benzamide], in data set [2], the EC50 came to 4.13 ± 0.97 µM and the maximal fold induction is 2.9 ± 0.06. Further, in data set [3], the concentration for a half-maximal effect (EC50) came out at 8.18 ± 1.91 µM and the “Imax BMDM (IL-6 ng/ml)” value amounted to 2.60 ± 0.49 ng/mL. Also, the “Serum cytokine levels (IL-6, TNF-α) compared to 1V136” value in [7] is “minimum induction of proinflammatory cytokines”.

Take `COCCOc1nc(N)c2nc(O)n(Cc3ccc(C(=O)NCCOCCOCCOCCOCCOCCOCCn4cc(CCC(=O)O)nn4)cc3)c2n1` [Compound 1b, 3-(1-(1-(4-((6-amino-8-hydroxy-2-(2-methoxyethoxy)-9H-purin-9-yl)methyl)phenyl)-1-oxo-5,8,11,14,17,20-hexaoxa-2-azadocosan-22-yl)-1H-1,2,3-triazol-4-yl)propanoic acid]: in data set [2], the EC50 is 4.99 ± 0.7 µM and the maximal fold induction was 3.04 ± 0.23. Moreover, in data set [3], the EC50 was found to be 10.6 ± 1.74 µM and the “Imax BMDM (IL-6 ng/ml)” value amounted to 2.46 ± 0.36 ng/mL. For the same compound, in [4] (1 and 10 μM, three donors), the B cell proliferation result was “minimally induced proliferation; also recorded: undetectable”. Moreover, the AUC in [5] (serum) was 5.93 µM·h. Moreover, the “Serum cytokine levels (IL-6, TNF-α) compared to 1V136” value in data set [7] was “significantly less cytokine levels; also recorded: minimum induction of proinflammatory cytokines”. The “Water Solubility” value in data set [6] is 240 mOsm/kg and 240 ± 10 mOsm/kg.

Regarding `COCCOc1nc(N)c2nc(O)n(Cc3ccc(C(=O)NCCOCCOCCOCCOCCOCCOCCN)cc3)c2n1` [Compound 1c, 4-((6-amino-8-hydroxy-2-(2-methoxyethoxy)-9H-purin-9-yl)methyl)-N-(20-amino-3,6,9,12,15,18-hexaoxaicosyl)benzamide], in [8], the “Protein Binding (%)” value is reported as 51.3 ±6.4%. Moreover, in [2], the EC50 worked out at 1.19 ± 0.2 µM and the maximal fold induction amounted to 3.27 ± 0.39. Besides, in data set [3], the EC50 is 3.9 ± 1.06 µM and the “Imax BMDM (IL-6 ng/ml)” value was 5.19 ± 1.96 ng/mL. Besides, the “Cytokine induction (IL-6, TNF-α) in human PBMC (in words)” value in [9] is “higher potencies than the corresponding compounds with carboxyl-terminals”. The “Serum cytokine levels (IL-6, TNF-α) compared to 1V136” value in data set [7] is listed as “significantly less cytokine levels; also recorded: minimum induction of proinflammatory cytokines”.

For the compound `COCCOc1nc(N)c2nc(O)n(Cc3ccc(C(=O)NCCOCCOCCOCCOCCOCCOCCOCCOCCOCCOCCN=[N+]=[N-])cc3)c2n1` [Compound 2a, 4-((6-amino-8-hydroxy-2-(2-methoxyethoxy)-9H-purin-9-yl)methyl)-N-(32-azido-3,6,9,12,15,18,21,24,27,30-decaoxadotriacontyl)benzamide], in [2], the EC50 was determined as 5.91 ± 1.33 µM and the maximal fold induction was determined as 3.55 ± 0.14. Further, in data set [3], the concentration giving a half-maximal response (EC50) was determined as 6.93 ± 3.54 µM and the “Imax BMDM (IL-6 ng/ml)” value was 2.72 ± 0.34 ng/mL. The “Serum cytokine levels (IL-6, TNF-α) compared to 1V136” value in data set [7] was “minimum induction of proinflammatory cytokines”.

As to `COCCOc1nc(N)c2nc(O)n(Cc3ccc(C(=O)NCCOCCOCCOCCOCCOCCOCCOCCOCCOCCOCCn4cc(CCC(=O)O)nn4)cc3)c2n1` [Compound 2b, 3-(1-(1-(4-((6-amino-8-hydroxy-2-(2-methoxyethoxy)-9H-purin-9-yl)methyl)phenyl)-1-oxo-5,8,11,14,17,20,23,26,29,32-decaoxa-2-azatetratriacontan-34-yl)-1H-1,2,3-triazol-4-yl)propanoic acid], in data set [2], the EC50 worked out at 2.67 ± 0.75 µM and the maximal fold induction came to 3.15 ± 0.23. In addition, in [3], the EC50 amounted to 4.42 ± 1.18 µM and the “Imax BMDM (IL-6 ng/ml)” value stood at 2.79 ± 0.47 ng/mL. In addition, the B cell proliferation result in data set [4] (1 and 10 μM, three donors) is “minimally induced proliferation; also recorded: undetectable”. The “Serum cytokine levels (IL-6, TNF-α) compared to 1V136” value in [7] is on record as “significantly less cytokine levels; also recorded: minimum induction of proinflammatory cytokines”.

On to `COCCOc1nc(N)c2nc(O)n(Cc3ccc(C(=O)NCCOCCOCCOCCOCCOCCOCCOCCOCCOCCOCCN)cc3)c2n1` [Compound 2c, 4-((6-amino-8-hydroxy-2-(2-methoxyethoxy)-9H-purin-9-yl)methyl)-N-(32-amino-3,6,9,12,15,18,21,24,27,30-decaoxadotriacontyl)benzamide], for which the “Protein Binding (%)” value in data set [8] was 57.6 ± 1.2%. For the same compound, in data set [2], the EC50 is 1.16 ± 0.39 µM and the maximal fold induction came out at 3.23 ± 0.27. In addition, in data set [3], the EC50 was found to be 2.24 ± 0.33 µM and the “Imax BMDM (IL-6 ng/ml)” value was 2.89 ± 0.49 ng/mL. Besides, the “Cytokine induction (IL-6, TNF-α) in human PBMC (in words)” value in [9] is “higher potencies than the corresponding compounds with carboxyl-terminals”. The “Serum cytokine levels (IL-6, TNF-α) compared to 1V136” value in data set [7] is listed as “minimum induction of proinflammatory cytokines”.

As for `COCCOc1nc(N)c2nc(O)n(Cc3ccc(C(=O)NCCOCCOCCOCCOCCOCCOCCOCCOCCOCCOCCOCCOCCOCCOCCOCCOCCOCCOCCOCCN)cc3)c2n1` [Compound 3, 4-((6-amino-8-hydroxy-2-(2-methoxyethoxy)-9H-purin-9-yl)methyl)-N-(59-amino-3,6,9,12,15,18,21,24,27,30,33,36,39,42,45,48,51,54,57-nonadecaoxanonapentacontyl)benzamide], in [8], the “Protein Binding (%)” value was determined as 79.5 ± 1.35%. Moreover, in [2], the EC50 worked out at 0.9 ± 0.29 µM and the maximal fold induction stood at 3.58 ± 0.58. Further, in data set [3], the 50% effective concentration (EC50) came out at 1.79 ± 0.77 µM and the “Imax BMDM (IL-6 ng/ml)” value was determined as 4.10 ± 1.33 ng/mL. Besides, in data set [4] (1 and 10 μM, three donors), the B cell proliferation result is given as “induced B cell proliferation only at 10 μM”. This compound gave an AUC in data set [5] (serum) of 41.4 µM·h. Besides, the “Maximum serum concentration compared to 1V136” value in data set [5] (C57BL/6 mice, i.v. 500 nmol) was “significantly higher maximum serum concentrations”.
